Test results: ChEMBL document CHEMBL5380838, “Novel Aryl Sulfonamide Derivatives as NLRP3 Inflammasome Inhibitors for the Potential Treatment of Cancer” (J Med Chem, 2023)
Calls of active or inactive are those of the source. No cut-off for these calls is given here.

How the values were obtained:
[1] = Metabolic stability in mouse liver microsomes assessed as intrinsic clearance measured per mg protein at 1 uM measured upto 60 mins by LC-MS/MS analysis; format: ADME, Microsome; conditions: read-out: CLH
Summary of the method: (§1)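 Pooled human or CD-1 male mouse liver microsomes at 0.5 mg/mL with test compound 1 µM in 50 mM phosphate pH 7.4 and 3 mM MgCl2, preincubated 10 min at 37 °C. Percent parent remaining vs 0 min measured by LC-MS/MS. Cli = k/microsomal conc. × 1000; mean ± SD, n = 2.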

[2] = tested on: Mus musculus; test: Antiinflammatory activity in LPS-induced C57BL/6 mouse assessed as reduction in IL-1beta production in peritoneal exudate at 25 mg/kg, ip pretreated for 30 mins followed by LPS induction measured after 4 hrs by ELISA method; format: functional, organism-based; conditions: time 4.5 hrs
Summary of the method: (§2)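 C57BL/6 mice given inhibitor 25 mg/kg IP (vehicle DMSO) 30 min before IP LPS 1 mg/kg; after 4 h, peritoneal exudate and blood collected, plasma from centrifugation 1000g 15 min 4 °C; IL-1β measured by ELISA; mean ± SEM of three independent experiments.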

[3] = tested on: THP-1; test: Suppression of caspase-1 p10 expression in LPS-treated human THP-1 cells at 1 to 1000 nM incubated for 30 mins followed by ATP stimulation for 1 hr […]; format: functional, cell-based; conditions: dose 1-1000 nM, time 90.0 min
[4] = tested on: THP-1; test: Suppression of IL-1beta processing in LPS-treated human THP-1 cells at 1 to 1000 nM incubated for 30 mins followed by ATP stimulation for 1 hr by ELISA method; format: functional, cell-based; conditions: dose 1-1000 nM, time 90.0 min
[5] = tested on: B16-F10; test: Antiproliferative activity against LPS-treated mouse B16-F10 cells co-cultured with mouse peritoneal macrophages assessed as decrease in cell growth at 1 uM incubated for 30 mins followed by ATP stimulation for 1 hr measured after 48 hrs by cell counting method; format: functional, cell-based; conditions: time 49.5 hrs
Summary of the method: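 Transwell co-culture (0.4 µm pores), 48 h: peritoneal macrophages from C57BL/6 mice (2 × 10^5, lower well) primed with LPS 1 µg/mL 2 h, then DMSO or compound 1 µM 30 min, then ATP 1 h; B16-F10 cells (2 × 10^3) in upper insert; tumor cells removed after 48 h and counted by image-based cytometer.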

[6] = tested on: B16-F10; test: Effect on total caspase-1 expression in cytosolic luciferase-transfected mouse B16-F10 cells xenografted in C57BL/6 mouse at 25 mg/kg, ip administered thrice weekly measured after 14 days by Western blot analysis; format: functional, organism-based; conditions: time 14.0 day
Summary of the method: (§3)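 Tumors from luciferase-expressing B16-F10 grafts in C57BL/6 mice, dosed IP at 25 mg/kg thrice weekly (DMSO controls), were excised at endpoint and homogenized in sucrose/HEPES/IGEPAL lysis buffer. Lysates were western blotted and bands expressed as fold ratio over β-actin (n = 5).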

[7] = tested on: THP-1; test: Suppression of caspase-1 expression in LPS-treated human THP-1 cells at 1 to 1000 nM incubated for 30 mins followed by ATP stimulation for 1 hr by […]; format: functional, cell-based; conditions: dose 1-1000 nM, time 90.0 min
Summary of the method: (§4)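 PMA-differentiated THP-1 cells (1 × 10^6/well) primed with LPS 1 µg/mL for 3 h, then DMSO or compound in serum-free medium for 30 min, then 5 mM ATP for 1 h. RIPA lysates (20 µg) and concentrated supernatants run on SDS-PAGE and western blotted for NLRP3, ASC, caspase-1 and IL-1β, normalized to GAPDH; three independent experiments.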

[8] = tested on: THP-1; test: Cytotoxicity against human THP-1 cells assessed as reduction in cell viability at 1 uM measured after 48 hrs by RealTime-Glo MT assay; format: toxicity, cell-based; conditions: thp-1, 48 h
Summary of the method: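 THP-1 cells (10 × 10^4/well) treated with inhibitors at 1 µM and kept 48 h; RealTime-Glo reagent added, luminescence read every 12 h as a proxy for metabolically active cells; means of RLU ± SEM.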

[9] = tested on: B16-F10; test: Effect on NLRP3 expression in cytosolic luciferase-transfected mouse B16-F10 cells xenografted in C57BL/6 mouse at 25 mg/kg, ip administered thrice weekly measured after 14 days by Western blot analysis; format: functional, organism-based; conditions: time 14.0 day; summary of the method: as §3
[10] = tested on: BMDM; test: Effect on NLRP3-ASC interaction in LPS-treated mouse BMDM cells at 1 uM incubated for 30 mins followed by ATP stimulation for 1 hr by co-immunoprecipitation based Western blot analysis; format: functional, cell-based; conditions: time 90.0 min
Summary of the method: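 BMDMs (1 × 10^7) primed with LPS 2 h, treated 1 µM compound 30 min, then ATP 1 h; lysed in HEPES/NaCl/glycerol/EDTA/0.5% Triton buffer with protease/phosphatase inhibitors; NLRP3–ASC co-immunoprecipitation, bait eluted in Laemmli buffer, western blot; representative of three independent experiments.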

[11] = tested on: BMDM; test: Effect on ASC level in LPS-treated mouse BMDM cells at 1 uM incubated for 30 mins followed by ATP stimulation for 1 hr by Hoechst staining based microscopy; format: functional, cell-based; conditions: time 90.0 min
Summary of the method: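 BMDMs primed with LPS 1 µg/mL for 2 h, given DMSO or compound 1 µM for 30 min, then 5 mM ATP for 1 h. Cells fixed in 4% PFA, permeabilized with 0.1% Triton X-100, stained with anti-ASC overnight at 4 °C plus fluorescent secondary, nuclei Hoechst 1 µM; confocal imaging with 63× oil objective.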

[12] = Metabolic stability in human liver microsomes assessed as half life measured per mg protein at 1 uM measured upto 60 mins by LC-MS/MS analysis; format: ADME, Microsome; summary of the method: as §1
[13] = tested on: BMDM; test: Effect on NLRC4 inflammasome activation in LPS-treated mouse BMDM cells assessed as IL-1beta release at 1 uM incubated for 30 mins followed by Salmonella typhimurium flagellin stimulation for 2 hrs by ELISA method; format: functional, cell-based; conditions: time 150.0 min
Summary of the method: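 BMDMs primed with LPS 100 ng/mL for 3 h, then compound 1 µM in serum-free medium for 30 min, then flagellin 100 ng/mL for 2 h; supernatant mouse IL-1β by ELISA.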

[14] = tested on: B16-F10; test: Antitumor activity against cytosolic luciferase-transfected mouse B16-F10 cells xenografted in C57BL/6 mouse assessed as tumor reduction at 25 mg/kg, ip administered thrice weekly measured after 14 days by bioluminescence assay; format: functional, organism-based; conditions: time 14.0 day
Summary of the method: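 Female C57BL/6 mice aged 6–8 weeks inoculated subcutaneously with 1 × 10^6 B16-F10 cells stably expressing cytosolic luciferase. From day 5, IP dosing of 25 mg/kg thrice weekly, DMSO for controls, five mice per group. Imaging after IP D-luciferin 150 mg/kg under 2.5% isoflurane, read after 15 min. Caliper volume = π/6 × a × b². Tumors excised day 14.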

[15] = tested on: Mus musculus; test: Antiinflammatory activity in LPS-induced C57BL/6 mouse assessed as reduction in IL-1beta production in plasma at 25 mg/kg, ip pretreated for 30 mins followed by LPS induction measured after 4 hrs by ELISA method; format: functional, organism-based; conditions: time 4.5 hrs; summary of the method: as §2
[16] = tested on: B16-F10; test: Effect on cleaved caspase-1 expression in cytosolic luciferase-transfected mouse B16-F10 cells xenografted in C57BL/6 mouse at 25 mg/kg, ip administered thrice weekly measured after 14 days by Western blot analysis; format: functional, organism-based; conditions: time 14.0 day; summary of the method: as §3
[17] = tested on: THP-1; test: Suppression of NLRP3 expression in LPS-treated human THP-1 cells at 1 to 1000 nM incubated for 30 mins followed by ATP stimulation for 1 hr […]; format: functional, cell-based; conditions: dose 1-1000 nM, time 90.0 min
[18] = tested on: BMDM; test: Effect on AIM2 inflammasome activation in LPS-treated mouse BMDM cells assessed as IL-1beta release at 1 uM incubated for 30 mins followed by Poly (dA:dT) stimulation for 4 hrs by ELISA method; format: functional, cell-based; conditions: time 270.0 min
Summary of the method: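 BMDMs primed with LPS 100 ng/mL for 3 h, then compound 1 µM in serum-free medium for 30 min, then poly(dA:dT) 1 µg/mL transfected with lipofectamine 2000 for 4 h; supernatant mouse IL-1β by ELISA.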

[19] = tested on: B16-F10; test: Effect on ASC expression in cytosolic luciferase-transfected mouse B16-F10 cells xenografted in C57BL/6 mouse at 25 mg/kg, ip administered thrice weekly measured after 14 days by Western blot analysis; format: functional, organism-based; conditions: time 14.0 day; summary of the method: as §3
[20] = tested on: B16-F10; test: Antiproliferative activity against cytosolic luciferase-transfected mouse B16-F10 cells xenografted in C57BL/6 mouse assessed as effect on cell growth at 25 mg/kg, ip administered thrice weekly measured after 5 days; format: functional, organism-based; conditions: time 5.0 day
[21] = Metabolic stability in mouse liver microsomes assessed as half life measured per mg protein at 1 uM measured upto 60 mins by LC-MS/MS analysis; format: ADME, Microsome; summary of the method: as §1
[22] = tested on: THP-1; test: Suppression of ASC expression in LPS-treated human THP-1 cells at 1 to 1000 nM incubated for 30 mins followed by ATP stimulation for 1 hr […]; format: functional, cell-based; conditions: dose 1-1000 nM, time 90.0 min; summary of the method: as §4
[23] = tested on: B16-F10; test: Effect on pro-IL-1beta expression in cytosolic luciferase-transfected mouse B16-F10 cells xenografted in C57BL/6 mouse at 25 mg/kg, ip administered thrice weekly measured after 14 days by Western blot analysis; format: functional, organism-based; conditions: time 14.0 day; summary of the method: as §3
[24] = Metabolic stability in human liver microsomes assessed as intrinsic clearance measured per mg protein at 1 uM measured upto 60 mins by LC-MS/MS analysis; format: ADME, Microsome; conditions: read-out: CLH; summary of the method: as §1
[25] = tested on: THP-1; test: Suppression of pro-IL-1beta expression in LPS-treated human THP-1 cells at 1 to 1000 nM incubated for 30 mins followed by ATP stimulation for 1 hr […]; format: functional, cell-based; conditions: dose 1-1000 nM, time 90.0 min

Nc1ccc(S(=O)(=O)N2Cc3ccccc3C[C@H]2C(=O)Nc2c3c(cc4c2CCC4)CCC3)cc1
microsomal CLint at 1 µM [1]: 270 µL/min/mg | Activity [2]: Active | Activity [3]: Active | Activity [4]: Active | Activity [5]: Active | Activity [6]: inactive | Activity [7]: inactive | Activity [8]: Non-Toxic | Activity [9]: inactive | Activity [10]: inactive | Activity [11]: inactive | half-life at 1 µM [12]: 48.3 min | Activity [13]: inactive | Activity [14]: Active | Activity [15]: Active | Activity [16]: inactive | Activity [17]: inactive | Activity [18]: inactive | Activity [19]: inactive | Activity [20]: inactive | half-life at 1 µM [21]: 5.1 min | Activity [22]: inactive | Activity [23]: inactive | microsomal CLint at 1 µM [24]: 28.7 µL/min/mg | Activity [25]: inactive

Nc1ccc(S(=O)(=O)N[C@@H](Cc2ccc(O)cc2)C(=O)Nc2c3c(cc4c2CCC4)CCC3)cc1
microsomal CLint at 1 µM [1]: 124 µL/min/mg | Activity [2]: Active | Activity [3]: Active | Activity [4]: Active | Activity [5]: Active | Activity [6]: inactive | Activity [7]: inactive | Activity [8]: Non-Toxic | Activity [9]: inactive | Activity [10]: inactive | Activity [11]: inactive | half-life at 1 µM [12]: 46.2 min | Activity [13]: inactive | Activity [14]: Active | Activity [15]: Active | Activity [16]: inactive | Activity [17]: inactive | Activity [18]: inactive | Activity [19]: inactive | Activity [20]: inactive | half-life at 1 µM [21]: 11.2 min | Activity [22]: inactive | Activity [23]: inactive | microsomal CLint at 1 µM [24]: 31.9 µL/min/mg | Activity [25]: inactive
